Pf gamet viab: kills late stage P. falciparum gametocytes; inhibition, % at 10.9 µM; 150,000 compounds, 0.065% hits; P. falciparum stage V gametocytes, ATP luminescence, 24 h;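 active = inhibition above the mean plus 3 SD of compounds within the control limits, set per campaign, cut at about 38% in these data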;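 note: 0% = DMSO wells and 100% = medium only without gametocytes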
L929 necroptosis: blocks zVAD induced death of L929 cells | L929 zVAD necroptosis rescue, ATP luminescence, 24 h; with zVAD 60 µM | viability rescue, % at 10 µM | 220,000 compounds, 0.38% hits | AID 1377;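 active = activation, scaled between plate controls, above about 75%, limit read from the data; inactive = activation under that limit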;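 note: 0% = zVAD with DMSO and 100% = DMSO alone without zVAD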
Arbovirus anti: arbovirus infection inhibition | arbovirus infection cell-based antiviral screen | inhibition, % at 10 µM | 200,000 compounds, 0.37% hits; in the data active = inhibition above about 30%
Lipid droplet: hepatic lipid droplet formation modulation | AML12 mouse hepatocytes, oleate lipid droplets, BODIPY imaging | inhibition, % at 6.5 µM | 240,000 compounds, 0.4% hits | AID 1656;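 active = lipid droplet intensity inhibited by at least 50%, with more than 500 cells counted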
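Test system: AML12 mouse liver cells; schedule: overnight exposure; technique: high-content imaging of BODIPY-stained droplets and DAPI nuclei; read-out: % inhibition of corrected integrated BODIPY droplet signal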
TNF necrop inh: blocks TNF-alpha induced death of Jurkat FADD-/- cells; Jurkat FADD-/- TNF necroptosis rescue, ATP luminescence, 24 h; 0 = TNF only, 100 = no-TNF cells; activation (protection from cell death), % at 10 µM; 220,000 compounds, 0.068% hits; AID 463075;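 active = activation, meaning protection from cell death, of at least 50% relative to plate controls; inactive = activation below 50%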;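 note: necroptosis triggered by 40 ng/mL TNF-alpha added together with compound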
The depositor's hits bear a star; / = no result shown. An excerpt weighted towards active compounds, which were near 0.91% of everything screened.

SMILES	Pf gamet viab	L929 necroptosis	Arbovirus anti	Lipid droplet	TNF necrop inh
COc1ccc(C(=O)NN/C(C)=C/C(=O)C(F)(F)C(F)(F)C(F)(F)F)cc1	-8.6	3.3	85.0*	-16.2	0.1
COc1ccc(OC)c(NC(=S)N2CCC(C(O)(c3ccccc3)c3ccccc3)CC2)c1	57.0*	1.1	-7.2	-4.6	1.4
C=CCn1c(SC(C)C#N)nc2sc(CC)cc2c1=O (configuration not stated)	31.2	26.7	-4.7	3.3	0.2
COc1cc(CN2CCC(n3nccc3NC(=O)c3ccccc3OC)CC2)ccc1F	/	/	/	3.2	/
Cc1cc2oc(=O)ccc2cc1[N+](=O)[O-]	10.3	/	/	-0.2	/
O=C1CCC([N+](=O)[O-])C(c2cc3c(cc2Cl)OCO3)N1 (configuration not stated)	5.7	4.7	1.9	3.4	0.0
O=C(CCC1CCN(C(=O)c2cc(C(F)(F)F)ccc2Cl)CC1)NC1CC1	/	/	/	7.3	/
O=C(CSCc1c(F)cccc1F)Nc1ccccc1	-8.5	/	/	-2.8	/
Cc1nnsc1C(=O)NNc1c(Cl)cccc1Cl	10.5	-0.6	/	/	83.7*
COc1ccc(S(=O)(=O)Cc2ccc(C(=O)NCc3ccccc3OC)o2)cc1	/	/	/	-0.4	/
O=C(CNCc1cccs1)NC12CC3CC(CC(C3)C1)C2	/	0.4	-3.7	8.8	-0.8
CS(=O)(=O)c1nsc2nc(=O)c(/C=C3\C=Nc4ccccc43)c(N)n12	-25.5	2.6	46.4*	0.7	0.9
Cc1[nH]c2ccccc2c1/C=N/Nc1nncn1N	36.0	3.6	-3.5	0.8	-0.5
CCC1=NN2C(=N)/C(=C\c3ccc(SCc4ccco4)o3)C(=O)N=C2S1	/	73.0	62.2*	/	-2.3
O=C(Oc1ccc(-c2cnc3ccccc3n2)cc1)c1ccco1	10.3	78.8*	-4.8	/	-0.1
O=c1[nH]n2c(=O)c3c([nH]c2c1N=Nc1cccc(Cl)c1)CCCC3	14.1	-0.2	39.6*	22.8	-2.5
O=C(CN1C(=O)/C(=C\c2cccc(F)c2)Oc2ccccc21)N1CCN(c2ccccn2)CC1	51.2*	1.3	-12.5	3.3	1.8
O=C(O)c1ccccc1NS(=O)(=O)c1ccc2ccccc2c1	/	/	/	-4.9	/
COc1ccc(CN(C(=O)CSc2nnc(-c3ccc(F)cc3)o2)c2ccc(F)cc2)cc1	/	0.0	30.6*	/	-0.4
COC(C(=O)Nc1cccc(F)c1)c1ccccc1 (configuration not stated)	/	23.0	-4.0	/	79.1*
OCCNc1nc(Nc2ccc(Br)cc2)nc2ccccc12	-2.6	6.3	-26.6	2.8	-2.9
CCOc1ccc(N=Nc2c(=O)[nH]n3c(=O)cc(C)[nH]c23)cc1	/	-0.6	-6.1	/	-16.0
O=C(O)C(Cc1ccccc1)N=Cc1c(O)c2ccccc2oc1=O (configuration not stated)	6.3	0.8	31.2*	-7.1	-6.1
COc1ccccc1/C=C/C=C1N=C(/C=C/c2ccc(Cl)cc2)OC/1=O	3.6	0.1	34.8*	-43.2	-1.2
CCOC(=O)Cc1cc(=O)n2[nH]c(C(C)(C)C)cc2n1	-14.0	0.4	/	/	0.2
SMILES	Pf gamet viab	L929 necroptosis	Arbovirus anti	Lipid droplet	TNF necrop inh
CN(CC(=O)Nc1ccc(Cl)cc1)C(=O)CCc1c[nH]c2ccccc12	/	/	/	0.7	/
CCOc1ccc(C2c3cc(OC)c(OC)cc3CC(=O)N2c2ccccc2)cc1 (configuration not stated)	19.7	-0.1	-5.7	/	-5.2
O=C(CCNC(=O)Cn1ccc2ccccc2c1=O)NCc1ccc(F)cc1Cl	18.0	0.5	3.8	3.6	0.6
COc1ccc(CCNC(=O)c2cccs2)cc1OC	6.6	0.6	0.2	1.8	0.3
CCC1=NN2C(=N)/C(=C/c3c(C)nn(-c4ccccc4)c3Cl)C(=O)N=C2S1	/	0.5	13.6	9.9	2.0
O=C(Nc1ccc(F)c(F)c1)c1ccccc1	7.2	/	/	/	/
CCCC1=NN2C(=N)/C(=C\c3ccc(SCc4ccco4)o3)C(=O)N=C2S1	/	1.3	31.9*	4.7	-2.9
CCCC1=NN2C(=N)/C(=C\c3cc(C)n(-c4cccc(C)c4)c3C)C(=O)N=C2S1	1.7	1.4	32.5*	-7.8	2.5
N#C/C(N=Nc1ccccc1O)=N\Nc1ccccc1O	-25.8	/	/	/	/

Screening data deposited in PubChem BioAssay by several laboratories.
